# Reference: ChEMBL document CHEMBL4138078, “Structure-based virtual screening and optimization of modulators targeting Hsp90-Cdc37 interaction” (Eur J Med Chem, 2017)
# Activity calls are given as the source filed them. No cut-off for these calls is given here.
# Legend:
# [1] = species: Homo sapiens; test: Inhibition of full length His-tagged HSP90/GST-tagged Cdc37 (unknown origin) interaction at 100 uM after 1 hr by HTRF assay relative to control
# Procedure, shortened: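 HTRF assay using His-tagged full-length Hsp90 and GST-tagged Cdc37 M, each 250 nM final, in PBS with an extra 400 mM KF, pH 7.4. Compound incubated 1 h at 37 °C. Anti-GST-Cryptate and anti-6His-XL665 then added, 0.5 h at 37 °C. Ex 320 nm; ratio = (665/620 nm) × 10000. No-compound negative control and reagent-only blank.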
# [2] = species: Homo sapiens; test: Inhibition of full length His-tagged HSP90/GST-tagged Cdc37 (unknown origin) interaction at 10 uM after 1 hr by HTRF assay relative to control
# [3] = tested on: MCF7; test: Antiproliferative activity against human MCF7 cells at 10 uM after 72 hrs by MTT assay relative to control; type: functional
# [4] = tested on: SK-BR-3; test: Antiproliferative activity against human SKBR3 cells at 10 uM after 72 hrs by MTT assay relative to control; type: functional
# [5] = tested on: A549; test: Antiproliferative activity against human A549 cells at 10 uM after 72 hrs by MTT assay relative to control; type: functional
# [6] = species: Homo sapiens; test: Inhibition of N-terminal GST-tagged HSP90/Cdc37 (unknown origin) interaction expressed in Escherichia coli at 20 uM preincubated with Cdc37 for 1 hr followed by addition to HSP90 by GST-pull down assay
# Procedure, shortened: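 Pull-down with 10 μg GST-Hsp90 N-terminal domain immobilised as bait on glutathione resin spin columns. Compound incubated with Cdc37 for 1 h at 37 °C, then added to the columns. Loading buffer 25 mM Tris, 0.15 M NaCl, pH 7.2; elution with extra 10 mM reduced glutathione; spins 1 min at 1,000 × g, 4 °C. Eluate analysed by SDS-PAGE and anti-GST/anti-His western blot.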
# [7] = species: Homo sapiens; test: Inhibition of HSP90/Cdc37 protein-protein interaction in human SKBR3 cells assessed as decrease in Akt level after 24 hrs by Western blot analysis; type: cell-based
# Procedure, shortened: (§1)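 SKBR-3 cells treated with compound at 1, 10 and 50 μM for 24 h. After a PBS rinse and trypsinisation, cells lysed in Tris-HCl pH 7.5 buffer with NaCl, EDTA, NP-40, PMSF, NaF and DTT; lysate spun 12000 rpm, 10 min, 4 °C. Protein by BCA, equal loads on SDS-PAGE. Probed for Hsp90, Akt, Cdk4, β-actin; DyLight 800 secondary, infrared imaging.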
# [8] = species: Homo sapiens; test: Inhibition of HSP90/Cdc37 protein-protein interaction in human SKBR3 cells assessed as decrease in CDK4 level after 24 hrs by Western blot analysis; type: cell-based; procedure, shortened: as §1
# [9] = tested on: SK-BR-3; test: Effect on HSP90 level in human SKBR3 cells at 1 to 50 uM after 24 hrs by Western blot analysis; type: functional, cell-based; procedure, shortened: as §1
structure (smiles),measurement,setting,value
CC1=C(O)C(=O)C=C2C1=CC=C1[C@@]2(C)CC[C@@]2(C)[C@@H]3C[C@](C)(C(=O)O)CC[C@]3(C)CC[C@]12C [CELASTROL],inhibition,[1],92.3%
same,inhibition,[2],79.3%
same,Activity,[3],98.62%
same,Activity,[4],97.62%
same,Activity,[5],95.43%
same,inhibition,[6],Active
same,inhibition,[7],Dose-dependent effect
same,inhibition,[8],Dose-dependent effect
same,Activity,[9],inactive
